Data set [1] has as its system HEK293. The data set is described as follows: Potency index, ratio of (3R,5S,8R,9S,10S,13S,14S)-3-hydroxy-3-((4-(3-methoxybenzyl)piperazin-1-yl)methyl)-10,13-dimethyltetradecahydro-1H-cyclopenta[a]phenanthren-17(2H)-one IC50 to compound IC50 for inhibition of human 17-beta-HSD10 expressed in HEK-293 cells. The class given is cell-based.
Data set [2] in a line: Inhibition of human 17-beta-HSD10 expressed in HEK293 cells assessed as reduction in oxidation of [14C]-estradiol to [14C]-estrone incubated for 40 hrs by thin layer chromatography. The class given is cell-based. Summed up: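 The same HEK-293[17β-HSD10] cell assay was used: 2.5 x 10^5 cells, 0.5% final DMSO, 1 µM E2/[14C]-E2 (9:1) for 40 h at 37°C, with Et2O extraction, TLC and radioactivity quantification. Inhibitor was tested from 0.01 to 5 µM in triplicate. IC50 was calculated from the inhibition curves.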

Data set [3] addresses T1, 17-beta-hydroxysteroid dehydrogenase type 3 (Homo sapiens, UniProt P37058).
T1 sequence (P37058 whole entry): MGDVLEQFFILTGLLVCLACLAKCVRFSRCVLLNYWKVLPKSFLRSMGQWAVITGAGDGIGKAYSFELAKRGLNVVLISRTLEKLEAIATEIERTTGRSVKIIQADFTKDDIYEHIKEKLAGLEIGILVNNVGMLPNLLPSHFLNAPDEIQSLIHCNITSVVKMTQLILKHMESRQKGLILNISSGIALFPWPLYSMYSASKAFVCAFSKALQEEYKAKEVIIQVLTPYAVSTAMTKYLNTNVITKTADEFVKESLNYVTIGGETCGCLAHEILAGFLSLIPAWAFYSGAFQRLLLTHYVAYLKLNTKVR
In words: Inhibition of human 17-beta-HSD3 expressed in LNCaP cells assessed as reduction in […]-3,17-dione to [14C]-testosterone at 3 uM incubated for 1 hr by thin layer chromatography. The class given is cell-based. In outline:
(§1)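 LNCaP cells overexpressing 17β-HSD3 were plated at 10^4 per well in medium without hygromycin for 2 days. 15 nM [14C]-4-androstene-3,17-dione plus inhibitor was then added (final DMSO 0.05%) for 1 h at 37°C. Steroids were Et2O-extracted and separated by silica TLC (toluene/acetone 4:1). % inhibition was taken from radioactivity-based % transformation versus a blank control.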

Data set [4] has as its system HEK293. The data set is described as follows: Inhibition of human 17-beta-HSD10 expressed in HEK293 cells assessed as reduction in oxidation of [14C]-estradiol to [14C]-estrone at 0.3 uM incubated for 40 hrs by thin layer chromatography. The class given is cell-based. Summed up:
(§2)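 Stably transfected HEK-293 cells expressing human 17β-HSD10 (G418-selected) were seeded at 2.5 x 10^5 per well for 24 h. Inhibitor was added from a DMSO stock (final DMSO 0.5%) with E2/[14C]-E2 (9:1, final 1 µM) for 40 h at 37°C. Steroids were Et2O-extracted, TLC-separated and quantified by radioactivity. % inhibition was taken from blank-corrected % transformation, run in triplicate.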

The test system of data set [5] is HEK293. The data set is described as follows: Inhibition of human 17-beta-HSD10 expressed in HEK293 cells assessed as reduction in oxidation of [14C]-estradiol to [14C]-estrone at 3 uM incubated for 40 hrs by thin layer chromatography. It is filed as cell-based. In outline: as §2
Data set [6] in a line: Metabolic stability in human liver microsomes assessed as compound remaining at 1 uM incubated for 1 hr in presence of NADPH by HPLC-MS analysis. The class given is ADME, Microsome. As to conditions: read-out: Stabilty. Summed up: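 Human liver microsomes (40 µg) were incubated with compound for 1 h at 37°C, with or without 10 mM NADPH, in 50 mM Tris with 10 mM MgCl2. The reaction was quenched with MeOH and centrifuged, and supernatants from 2 assays were pooled. Analysis was by HPLC-MS with UV at 190 nm. Remaining % = peak area with NADPH / area without NADPH x 100, from two experiments in duplicate.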
Background: Liver microsomes are vesicles of endoplasmic reticulum, rich in cytochrome P450 enzymes.

Data set [7] concerns the target T1, 17-beta-hydroxysteroid dehydrogenase type 3. In words: Inhibition of human 17-beta-HSD3 expressed in LNCaP cells assessed as reduction in […]-3,17-dione to [14C]-testosterone at 0.3 uM incubated for 1 hr by thin layer chromatography. The class given is cell-based. Summed up: as §1

Structures are written as SMILES.

Regarding `C[C@]12CC[C@](O)(CN3CCN(C(=S)NCc4cccc(C(F)(F)F)c4)CC3)C[C@@H]1CC[C@@H]1[C@@H]2CC[C@]2(C)C(=O)CC[C@@H]12`, in data set [1], the Ratio IC50 was found to be 1.6. In addition, the IC50 in data set [2] was 1410 nM.

As for `C#C[C@]1(O)CC[C@H]2[C@@H]3CC[C@H]4C[C@@](O)(CN5CCN(Cc6ccc(C(F)(F)F)c(OC)c6)CC5)CC[C@]4(C)[C@H]3CC[C@@]21C`, the Ratio IC50 in data set [1] was 1.8. Moreover, the IC50 in data set [2] was 1260 nM.

In the case of `C[C@]12CC[C@](O)(CN3CCN(C(=O)c4ccc(-c5ccccc5)cc4)CC3)C[C@@H]1CC[C@@H]1[C@@H]2CC[C@]2(C)C(=O)CC[C@@H]12`, the Ratio IC50 in data set [1] was 0.87. Besides, the IC50 in data set [2] turned out to be 2600 nM.

With `COc1cc(CN2CCN(C[C@@]3(O)CC[C@@]4(C)[C@@H](CC[C@@H]5[C@@H]4CC[C@]4(C)[C@H](O)CC[C@@H]54)C3)CC2)ccc1C(F)(F)F`, the Ratio IC50 in data set [1] turned out to be 2.4. Also, the IC50 in data set [2] came to 950 nM.

Turning to `C#C[C@]1(O)CC[C@H]2[C@@H]3CC[C@H]4C[C@@](O)(CN5CCN(Cc6cccc(OC)c6)CC5)CC[C@]4(C)[C@H]3CC[C@@]21C`, the inhibition at 3 µM in data set [3] was found to be 4%. Moreover, the inhibition in data set [4] worked out at 22.4%; in data set [5], 45.8%. For the same compound, the remaining at 1 h, 1 µM in data set [6] is 45.5%. Moreover, in data set [7], the inhibition at 0.3 µM turned out to be 2%.

As to `CCN(C)S(=O)(=O)N1CCN(C[C@@]2(O)CC[C@@]3(C)[C@@H](CC[C@@H]4[C@@H]3CC[C@]3(C)C(=O)CC[C@@H]43)C2)CC1`, the Ratio IC50 in data set [1] is 1.44. Besides, the 50% inhibitory concentration (IC50) in data set [2] is 1570 nM.

Take `CN(C)S(=O)(=O)c1ccc(NC(=S)N2CCN(C[C@@]3(O)CC[C@@]4(C)[C@@H](CC[C@@H]5[C@@H]4CC[C@]4(C)C(=O)CC[C@@H]54)C3)CC2)cc1`: in data set [1], the Ratio IC50 was 2.11. The IC50 in data set [2] was 1070 nM.

In the case of `CC(=O)c1cccc(C(=O)N2CCN(C[C@@]3(O)CC[C@@]4(C)[C@@H](CC[C@@H]5[C@@H]4CC[C@]4(C)C(=O)CC[C@@H]54)C3)CC2)c1`, the Ratio IC50 in data set [1] came to 0.98. Further, in data set [2], the IC50 was 2300 nM.

`COc1cc(CN2CCN(C[C@@]3(O)CC[C@@]4(C)[C@@H](CC[C@@H]5[C@@H]4CC[C@]4(C)C(=O)CC[C@@H]54)C3)CC2)ccc1C`: the Ratio IC50 in data set [1] amounted to 5.38. Besides, the IC50 in data set [2] worked out at 420 nM.

For the compound `COc1cc(CN2CCN(C[C@@]3(O)CC[C@@]4(C)[C@@H](CC[C@@H]5[C@@H]4CC[C@]4(C)C(=O)CC[C@@H]54)C3)CC2)ccc1C(F)(F)F`, in data set [1], the Ratio IC50 came out at 16.1. In data set [2], the IC50 is 140 nM.

As to `COc1cccc(CN2CCN(C[C@@]3(O)CC[C@@]4(C)[C@@H](CC[C@@H]5[C@@H]4CC[C@]4(C)C(=O)C(C)(C)C[C@@H]54)C3)CC2)c1`, in data set [3], the inhibition at 3 µM was found to be 51.9%. Also, the inhibition was 10.8% in data set [4] and 27.9% in data set [5]. For the same compound, the remaining at 1 h, 1 µM in data set [6] is 54.5%. The inhibition at 0.3 µM in data set [7] amounted to 12.4%.

Consider `C[C@]12CC[C@](O)(CN3CCN(C(=O)c4ccc(C#N)cc4)CC3)C[C@@H]1CC[C@@H]1[C@@H]2CC[C@]2(C)C(=O)CC[C@@H]12`, for which the Ratio IC50 in data set [1] was found to be 1.36. Further, the IC50 in data set [2] stood at 1660 nM.

Consider `COc1cccc(CN2CCN(C[C@@]3(O)CC[C@@]4(C)[C@@H](CC[C@@H]5[C@@H]4CC[C@]4(C)C(=O)CC[C@@H]54)C3)CC2)c1`, for which the inhibition at 3 µM in data set [3] turned out to be 84.4%. Also, the inhibition was 40.7% in data set [4] and 70.4% in data set [5]. For the same compound, the remaining at 1 h, 1 µM in data set [6] was determined as 28%. Besides, the inhibition at 0.3 µM in data set [7] amounted to 30.2%. Besides, in data set [2], the IC50 was determined as 2260 nM.

With `COc1cccc(CN2CCN(C[C@@]3(O)CC[C@@]4(C)[C@@H](CC[C@@H]5[C@@H]4CC[C@]4(C)[C@H](O)CC[C@@H]54)C3)CC2)c1`, the inhibition at 3 µM in data set [3] was 3.8%. The inhibition is 13.5% in data set [4] and 36.9% in data set [5]. For the same compound, the remaining at 1 h, 1 µM in data set [6] turned out to be 70.6%. Moreover, the inhibition at 0.3 µM in data set [7] came out at 5.2%.

On to `COc1cccc(CN2CCN(C[C@@]3(O)CC[C@@]4(C)[C@@H](CC[C@@H]5[C@@H]4CC[C@@]4(C)[C@H]5CCC4(F)F)C3)CC2)c1`, for which the inhibition at 3 µM in data set [3] was -0.5%. In addition, the figures for the inhibition in data set [4] and in data set [5] were 5.5% and 40.8%, respectively. The remaining at 1 h, 1 µM in data set [6] was 34.1%. Further, in data set [7], the inhibition at 0.3 µM came to 1.1%.

With `COc1cccc(CN2CCN(C[C@@]3(O)CC[C@@]4(C)[C@@H](CC[C@@H]5[C@@H]4CC[C@@]4(C)[C@H]5CC[C@]4(C)O)C3)CC2)c1`, the inhibition at 3 µM in data set [3] was determined as 20.6%. For the same compound, the values for the inhibition in data set [4] and in data set [5] were 20.5% and 41.9%, respectively. In addition, the remaining at 1 h, 1 µM in data set [6] worked out at 21.8%. Further, the inhibition at 0.3 µM in data set [7] stood at 2%.

Regarding `COc1cc(C)ccc1CN1CCN(C[C@@]2(O)CC[C@@]3(C)[C@@H](CC[C@@H]4[C@@H]3CC[C@]3(C)C(=O)CC[C@@H]43)C2)CC1`, in data set [1], the Ratio IC50 came to 0.75. Further, the IC50 in data set [2] was determined as 3000 nM.

As to `C[C@]12CC[C@](O)(CN3CCN(C(=O)c4ccc(C(=O)c5ccccc5)cc4)CC3)C[C@@H]1CC[C@@H]1[C@@H]2CC[C@]2(C)C(=O)CC[C@@H]12`, the Ratio IC50 in data set [1] worked out at 0.79. Also, in data set [2], the half-inhibitory concentration (IC50) was 2850 nM.

With `Cc1cc(C)cc(C(=O)N2CCN(C[C@@]3(O)CC[C@@]4(C)[C@@H](CC[C@@H]5[C@@H]4CC[C@]4(C)C(=O)CC[C@@H]54)C3)CC2)c1`, in data set [1], the Ratio IC50 was 1.1. In addition, the IC50 in data set [2] turned out to be 2050 nM.

As for `COc1cccc(CN2CCN(C[C@@]3(O)CC[C@@]4(C)[C@@H](CC[C@@H]5[C@@H]4CC[C@]4(C)[C@@H](O)CC[C@@H]54)C3)CC2)c1`, the inhibition at 3 µM in data set [3] worked out at 48.7%. For the same compound, the inhibition worked out at 8.5% in data set [4] and 42.4% in data set [5]. Besides, the remaining at 1 h, 1 µM in data set [6] was 67.2%. The inhibition at 0.3 µM in data set [7] worked out at 5%.

On to `C[C@]12CC[C@](O)(CN3CCN(Cc4cnc5ccccc5c4)CC3)C[C@@H]1CC[C@@H]1[C@@H]2CC[C@]2(C)C(=O)CC[C@@H]12`, for which the Ratio IC50 in data set [1] was determined as 2.33. Further, the IC50 in data set [2] worked out at 970 nM.

In general, IC50 refers to the concentration that gives 50% inhibition. As a reminder, the inhibition is the change of the read-out against control, counted positive when it falls.

For the origin of these results see ChEMBL document CHEMBL4732072, “Synthesis of 17β-hydroxysteroid dehydrogenase type 10 steroidal inhibitors: Selectivity, metabolic stability and enhanced potency” (Eur J Med Chem, 2021).
